Laboratory results reported in paper PMC4684756 (Nature immunology, 2015).
“Also recorded” adds a separate entry of the source.

Key:
[1] = test system: CD8+ 42F3 T cells; assay: IL-2 release dose response of CD8+ 42F3 T cells to peptide-pulsed APCs; type: cell-based, murine; conditions: for IL-2 agonist character (in words): titrated IL-2 response in CD8+ 42F3 T cells; for maximal IL-2 response (high / medium / low): transduced CD8+ 42F3 cells, among CD8-dependent agonists
How it was run: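 Murine 58−/− hybridoma (TCRα−β−) expressing CD8αβ, retrovirally transduced with 42F3 TCR, co-cultured 1:1 with LM1.8-L^dW97R APCs (5x10⁴ cells; grown in RPMI/10% FBS) and titrated peptide for 20 h at 37°C. Peptide stocks were 50mM in DMSO, diluted in RPMI. IL-2 in supernatants was measured by HRP-colorimetric ELISA. EC50 and Emax came from the titration curves.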

[2] = molecular target: pCPE3 / H-2L^d mini-MHC m31r (murine); assay: SPR
[3] = molecular target: p4B10 / H-2L^d mini-MHC m31r (murine); assay: SPR
[4] = molecular target: pCPA12 / H-2L^d mini-MHC m31r (murine); assay: SPR
[5] = molecular target: pCPB7 / H-2L^d mini-MHC m31r (murine); assay: SPR
[6] = molecular target: pCPB9 / H-2L^d mini-MHC m31r (murine); assay: SPR
[7] = molecular target: pCPC5 / H-2L^d mini-MHC m31r (murine); assay: SPR

SPAPRPLDL [pCPC5] was tested, and the “IL-2 agonist character (in words)” value [1] was “partial IL-2 responses; also recorded: partial agonist”.
With FLSPFWFDI [p5E8] the “maximal IL-2 response (high / medium / low)” value [1] was “high”.
For 42F3 TCR, the Kd [2] was 700 nM, the koff [2] was 0.166 s⁻¹ and the kon [2] was 58600 M⁻¹ s⁻¹. For the same substance, the Kd [3] was 10000 nM, the koff [3] was over 0.5 s⁻¹ and the Kd [4] was 2000 nM. It also gave a koff [4] of 0.0579 s⁻¹, a kon [4] of 31400 M⁻¹ s⁻¹ and a koff [5] of 0.0579 s⁻¹. It also gave a kon [5] of 495000 M⁻¹ s⁻¹, a koff [6] of 0.0668 s⁻¹ and a Kd [7] of 1000 nM. For the same substance, the koff [7] was 0.197 s⁻¹.
In the case of MPAGRPWDL [pCPE3], the “IL-2 agonist character (in words)” value [1] is reported as “weak agonist; also recorded: partial agonist”.
With VPYMAEFGM [pCPA12] the “IL-2 agonist character (in words)” value [1] was “partial IL-2 responses; also recorded: partial agonist” and the “maximal IL-2 response (high / medium / low)” value [1] was “medium”.
